PDI turbidity – PDI (human) enzyme inhibition. 350,000 compounds, 0.052% hits. AID 588391. P07237. PDI insulin aggregation turbidity, A650, 90 min. inhibition, % at 10 µM;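 active = mean inhibition across replicates of 30% or more, whatever share of single replicates reach that level; inconclusive = mean inhibition below 30% while every single replicate reaches 30%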
SIRT5 inh – sirtuin-5 (human) deacylase inhibition; Q9NXA8; Purified SirT5, succinyl-peptide AMC, trypsin-coupled fluorescence; inhibition, % at 15 µM; 330,000 compounds, 1.1% hits; in the data active = inhibition above about 15%; inconclusive = no clear call, values can overlap the other calls
GSIS activator – GLuc luminescence reporter in INS-1E cells, primary screen for activators of glucose-dependent secretion of insulin; AID 743287; INS-1E GLuc reporter insulin secretion, 2-3 h; 370,000 compounds, 0.61% hits; activation, % at 16.6 µM;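 active = lowest replicate activation of at least 40%, so every replicate reaches that level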;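 note: 0% = median of neutral control wells and 100% = median of IBMX positive control wells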
S100A4 inh HTS – inhibitors of human S100A4 binding to myosin IIA peptide; P26447; S100A4/TAMRA-MyoIIA peptide fluorescence polarization; inhibition, % at 10.7 µM; 360,000 compounds, 0.14% hits; AID 652163;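 active = mean inhibition of at least 70% across replicates, with every replicate also reaching that level; inconclusive = mean inhibition reaches 70% but some replicates fall short; inactive = mean inhibition below 70%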
Target sequence (P26447 whole entry, looked up): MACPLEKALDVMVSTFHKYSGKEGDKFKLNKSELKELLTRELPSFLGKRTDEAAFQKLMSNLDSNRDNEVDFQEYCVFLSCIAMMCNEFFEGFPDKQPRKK
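Assay system: human S100A4 monomer with TAMRA-labelled myosin IIA peptide / Buffer or medium: Calcium-containing HEPES buffer, pH 7.2 / Reagent: TAMRA-labelled myosin IIA heavy-chain peptide probe, 5 nM / Compound: one dose per compound / Timing: polarization read 5 min after assay mix addition, stable 5–60 min / Benchmarks: neutral control DMSO, positive control TFP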
ERp5 inh – blocks human ERp5 reductase activity on insulin. AID 651711. inhibition, % at 9.99 µM. ERp5 insulin aggregation, absorbance 650 nm, 90 min. Q15084. 350,000 compounds, 0.05% hits;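 active = mean replicate inhibition above about 25%, with every replicate also reaching it, limit read from the data, passing the limit was not always enough; inconclusive = only one of those two criteria met; inactive = neither criterion met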
Target sequence (Q15084 whole entry, looked up): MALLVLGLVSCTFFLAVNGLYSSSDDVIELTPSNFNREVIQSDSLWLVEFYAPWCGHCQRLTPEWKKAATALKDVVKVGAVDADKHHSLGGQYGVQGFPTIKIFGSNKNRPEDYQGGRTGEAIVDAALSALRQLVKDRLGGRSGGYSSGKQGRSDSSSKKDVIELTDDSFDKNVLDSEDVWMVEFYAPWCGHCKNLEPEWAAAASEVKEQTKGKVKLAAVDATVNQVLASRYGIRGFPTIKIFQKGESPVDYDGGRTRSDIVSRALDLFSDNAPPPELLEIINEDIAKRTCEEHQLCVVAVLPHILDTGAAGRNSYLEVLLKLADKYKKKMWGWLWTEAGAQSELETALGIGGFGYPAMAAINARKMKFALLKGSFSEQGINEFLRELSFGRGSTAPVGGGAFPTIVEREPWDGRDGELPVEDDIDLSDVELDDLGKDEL
* hit, by the source's call. A selection: hits, their analogues and other compounds. The true share with any hit is near 1.5%.

What do the screens show for `COCCOC(=O)N1C(=O)[C@@]2(c3cc(C#CCCO)ccc31)[C@H](c1ccccc1OCCO)N1[C@H](c3ccccc3)[C@H](c3ccccc3)OC(=O)[C@H]1[C@@H]2C(=O)N1CCN(c2ncccn2)CC1`?
SIRT5 inh: 19.0*; S100A4 inh HTS: -0.2; ERp5 inh: -3.3

How did COc1ccc(C2=NN(CCC(=O)NC3CCC(C)CC3)C(=O)CC2)cc1 (stereo not drawn) do in these assays?
PDI turbidity: -0.8; SIRT5 inh: -1.0; GSIS activator: -5.9; S100A4 inh HTS: 88.4*; ERp5 inh: 0.4

Results for O=C(Nc1ccc(C(F)(F)F)cc1)N1C[C@@H]2N[C@H](C1)C2c1ccc(/C=C/c2ccccc2)cc1 (stereo partly drawn) ?
SIRT5 inh: 12.0; GSIS activator: active; S100A4 inh HTS: -10.0; ERp5 inh: -3.4

What do the screens show for `C[C@@H]1CN([C@@H](C)CO)C(=O)c2cc(NS(C)(=O)=O)ccc2O[C@H]1CN(C)C(=O)Nc1cccc2ccccc12`?
SIRT5 inh: -2.6; GSIS activator: 0.1; S100A4 inh HTS: 14.1; ERp5 inh: -1.5

Results for COc1ccc(-c2ccc3c(c2)[C@@H]2[C@@H](CCN2C(=O)NC2CCCC2)[C@H](CO)N3C)cc1 ?
SIRT5 inh: -6.1; GSIS activator: -27.8; S100A4 inh HTS: 82.4*; ERp5 inh: 2.6

What do the screens show for `CCCNC(=O)N1C[C@@H](O)COC[C@H]2O[C@H](CC(=O)NCc3ccncn3)CC[C@@H]21`?
SIRT5 inh: 2.1; GSIS activator: 24.6; S100A4 inh HTS: 8.3; ERp5 inh: -2.6

Results for COC(=O)C1CCN(Cc2ccc(OCCCN3CCN(c4ccc([N+](=O)[O-])cc4)CC3)cc2)CC1 ?
PDI turbidity: 2.4; SIRT5 inh: 15.8*; GSIS activator: -20.5; S100A4 inh HTS: -4.7; ERp5 inh: 2.7

How did O=C(COC(=O)c1cc(-c2cccs2)nn1-c1ccccc1)Nc1cccc([N+](=O)[O-])c1 do in these assays?
PDI turbidity: 4.1; SIRT5 inh: -1.0; GSIS activator: -1.7; S100A4 inh HTS: -8.1; ERp5 inh: 2.1

Results for Cc1cccc(C)c1OCC(=O)N=Nc1c(O)[nH]c2ccc(Br)cc12 ?
PDI turbidity: -5.7; GSIS activator: 51.2*

What do the screens show for `CC(C)NC(=O)N1C[C@@H]2[C@H](c3ccccc31)[C@H](CO)N2Cc1ccccc1`?
SIRT5 inh: -3.7; GSIS activator: 5.5; ERp5 inh: -0.7

How did COCCOC(=O)N1C(=O)[C@@]2(c3ccccc31)[C@H](C(=O)N1CCN(c3ncccn3)CC1)[C@H]1C(=O)O[C@H](c3ccccc3)[C@H](c3ccccc3)N1[C@@H]2c1ccccc1OCCO do in these assays?
SIRT5 inh: 15.6*; S100A4 inh HTS: -5.6; ERp5 inh: 4.6

How did N#C[C@@H]1[C@@H](c2ccc(C#Cc3cccnc3)cc2)[C@@H](CO)N1C(=O)C1CCCC1 do in these assays?
SIRT5 inh: -2.1; GSIS activator: 0.1; S100A4 inh HTS: -6.8; ERp5 inh: 7.1

How did CNC[C@@H]1Oc2c(NC(=O)Nc3ccc(OC)cc3)cccc2C(=O)N([C@@H](C)CO)C[C@H]1C do in these assays?
GSIS activator: 10.4

Results for COc1ccc(NC(=O)N(C)C[C@@H]2Oc3ccc(NC(=O)Nc4ccc(F)cc4)cc3CC(=O)N([C@@H](C)CO)C[C@@H]2C)cc1 ?
SIRT5 inh: -0.4; GSIS activator: -4.1; S100A4 inh HTS: 4.2; ERp5 inh: 78.7*

Results for COc1cc2c(cc1NC(=O)c1cccc([N+](=O)[O-])c1)oc1ccccc12 ?
PDI turbidity: -4.2

Results for C[C@@H]1CN([C@@H](C)CO)C(=O)c2cc(NS(=O)(=O)c3cn(C)cn3)ccc2O[C@@H](C)CCCCO[C@H]1CN(C)S(=O)(=O)c1ccc(F)cc1 ?
SIRT5 inh: -0.4; GSIS activator: 19.3; S100A4 inh HTS: 9.2; ERp5 inh: -3.2

Results for COc1ccc(CCNc2ccncn2)cc1 ?
PDI turbidity: 0.1

How did CCOC(=O)CNC(=O)CSc1ccc2nnc(-c3ccc(F)cc3)n2n1 do in these assays?
PDI turbidity: 1.3; SIRT5 inh: 1.5; GSIS activator: 7.5; S100A4 inh HTS: 26.8; ERp5 inh: -3.4

How did CC(=O)N1CCN(c2nnc(-c3ccccc3)c3ccccc23)CC1 do in these assays?
PDI turbidity: -7.3; SIRT5 inh: -3.9; GSIS activator: 40.5*; S100A4 inh HTS: -2.8; ERp5 inh: 2.1

Results for CN(C)C(=O)c1ccc(-c2ccc([C@@H]3[C@@H](C#N)N(C(=O)C4CC4)[C@H]3CO)cc2)cc1 ?
SIRT5 inh: 2.3; GSIS activator: -3.2; S100A4 inh HTS: -3.1; ERp5 inh: 6.8

How did CNC[C@H]1Oc2ccc(NC(=O)CCCN(C)C)cc2C(=O)N([C@H](C)CO)C[C@@H]1C do in these assays?
SIRT5 inh: -3.5; GSIS activator: 5.5; S100A4 inh HTS: inconclusive; ERp5 inh: 0.3

How did COc1ccc(C(=O)Nc2ccccc2C(=O)Nc2ccncc2)cc1 do in these assays?
PDI turbidity: -3.6; SIRT5 inh: -6.5; GSIS activator: 45.0*; S100A4 inh HTS: 2.1; ERp5 inh: 1.4

Results for Cc1noc(C)c1NC(=O)Nc1cccc2c1O[C@@H](CN(C)C)[C@@H](C)CN([C@@H](C)CO)C2=O ?
SIRT5 inh: -1.6; GSIS activator: -2.1; S100A4 inh HTS: 9.8; ERp5 inh: 0.3

Results for COc1ccc(-c2nc3cccc(C)n3c2NCc2ccco2)cc1OC ?
PDI turbidity: -18.6; GSIS activator: 65.3*

Results for COc1cc(C(=O)Nc2ccccc2C(=O)NCc2cccnc2)cc(OC)c1OC ?
PDI turbidity: -2.6; SIRT5 inh: -3.9; GSIS activator: 16.2; S100A4 inh HTS: 1.3; ERp5 inh: -0.8

How did C[C@@H]1CN([C@H](C)CO)C(=O)c2cccc(NS(C)(=O)=O)c2O[C@H]1CN(C)S(=O)(=O)c1ccccc1 do in these assays?
SIRT5 inh: 2.8; GSIS activator: 18.6; S100A4 inh HTS: 8.0; ERp5 inh: -10.3

Results for C[C@@H]1CN([C@@H](C)CO)S(=O)(=O)c2ccc(C#CC3CCCC3)cc2O[C@@H]1CN(C)Cc1cccnc1 ?
SIRT5 inh: 8.8; GSIS activator: -10.0; S100A4 inh HTS: 4.3; ERp5 inh: -3.5

Results for Cc1noc(C)c1NC(=O)Nc1ccc2c(c1)CC(=O)N([C@H](C)CO)C[C@@H](C)[C@H](CN(C)C(=O)Nc1ccc(F)cc1)O2 ?
SIRT5 inh: -2.6; GSIS activator: 5.5; S100A4 inh HTS: 8.9; ERp5 inh: -6.6

How did C[C@@H]1CC=CC[C@H](c2ccccc2)NC(=O)[C@@H](Cc2ccccc2)N(C)C(=O)c2ccccc2O1 (mixture of isomers) do in these assays?
GSIS activator: -35.7

Results for Cc1ccc2[nH]c(C(=O)N3CCN(C=O)CC3)cc2c1 ?
PDI turbidity: 1.2; SIRT5 inh: 15.7*; GSIS activator: 1.6; S100A4 inh HTS: 2.3; ERp5 inh: 6.0

Source: PubChem (Broad Institute)
